# Assay results collected from several papers.
# Each line is one published result; the experiments were not run side by side.
# Observed: metabolic stability
# Species: human
Compound,system,conditions,half-life [min]
C#Cc1nc(C(=O)N2CCC(NC(=O)c3cnc(-c4ccccc4)s3)(c3nc4ccccc4n3C)CC2)cs1,liver microsomes,,~20
O=c1[nH]c2ccccc2n1C1CCN(CCCC(c2ccc(F)cc2)c2ccc(F)cc2)CC1,liver microsomes,100 ng/mL,201
CC(c1cncnc1)n1c(=S)[nH]c2ccc(Cl)cc2c1=O (stereo not shown),liver microsomes,"1 µM, pH 7.4",> 186
CC(C)CC(=O)OC[C@H]1O[C@@](C#N)(c2ccc3c(N)ncnn23)[C@H](O)[C@@H]1O,hepatocytes,,< 4.36
CC(=O)c1c(C)c2cnc(Nc3ccc(C4CCN(CCS(C)(=O)=O)CC4)cn3)nc2n(C2CCCC2)c1=O,liver S9,,85.6
Cc1ncc2n1-c1ccc(Cl)cc1C(c1ccccc1F)=NC2,hepatocytes,,92.6
Cc1[nH]c(C)c(S(=O)(=O)Nc2ccc(S(=O)(=O)F)c(Cl)c2)c1C(=O)N1CCC(F)(F)C1,liver microsomes,,22
C[C@]12CC[C@H]3[C@@H](CCC4=CC(=O)CC[C@@]43C)[C@@H]1CC[C@@H]2O,liver microsomes,,21.7
O=c1c2cc(Cl)c(CO)cc2[nH]c(=S)n1Cc1cncnc1,liver microsomes,"1 µM, pH 7.4",71.8
Cc1[nH]c(C)c(S(=O)(=O)Nc2ccc(S(F)(F)(F)(F)F)cc2)c1C(=O)N1CCC(F)(F)C1,liver microsomes,,26.3
